Laboratory results published in ChEMBL document CHEMBL3525900, “Pharmacokinetics, distribution, and metabolism of [14C]sunitinib in rats, monkeys, and humans” (Drug Metab Dispos, 2012).

Experiments:
[1] = system: Rattus norvegicus; test: Total drug recovery in male Sprague-Dawley rat at 15 mg/kg, po administered as single dose during 0 to 72 hrs by liquid scintillation counting; assay type: ADME, organism-based; parameters: dose 15 mg/kg, dosed compound name [14C]Sunitinib, route oral; conditions: in vivo
[2] = system: Stomach; test: Drug concentration in female albino rat stomach assessed as radioactivity per gram of tissue at 20 mg/kg administered as single dose via gastric gavage measured after 6 hrs by autoradiographic analysis; assay type: ADME, organism-based; parameters: dose 20 mg/kg, dosed compound name [14C]Sunitinib; conditions: in vivo, po
[3] = system: Brain; test: Drug concentration in male Lister Hooded pigmented rat brain assessed as radioactivity per gram of tissue at 20 mg/kg administered as single dose via gastric gavage measured after 168 hrs by autoradiographic analysis; assay type: ADME, organism-based; parameters: dose 20 mg/kg, dosed compound name [14C]Sunitinib; conditions: in vivo, po
[4] = Drug concentration in male Lister Hooded pigmented rat preputial gland assessed as radioactivity per gram of tissue at 20 mg/kg administered as single dose via gastric gavage measured after 72 hrs by autoradiographic analysis; assay type: ADME, organism-based; parameters: dose 20 mg/kg, dosed compound name [14C]Sunitinib; conditions: in vivo, po
[5] = system: Spinal cord; test: Drug concentration in female albino rat spinal cord assessed as radioactivity per gram of tissue at 20 mg/kg administered as single dose via gastric gavage measured after 24 hrs by autoradiographic analysis; assay type: ADME, organism-based; parameters: dose 20 mg/kg, dosed compound name [14C]Sunitinib; conditions: in vivo, po
[6] = system: Zone of skin; test: Drug concentration in male Lister Hooded pigmented rat abdomen skin assessed as radioactivity per gram of tissue at 20 mg/kg administered as single dose via gastric gavage measured after 24 hrs by autoradiographic analysis; assay type: ADME, organism-based; parameters: dose 20 mg/kg, dosed compound name [14C]Sunitinib; conditions: in vivo, po
[7] = system: Large intestine; test: Drug concentration in male albino rat large intestine assessed as radioactivity per gram of tissue at 20 mg/kg administered as single dose via gastric gavage measured after 24 hrs by autoradiographic analysis; assay type: ADME, organism-based; parameters: dose 20 mg/kg, dosed compound name [14C]Sunitinib; conditions: in vivo, po
[8] = Drug concentration in male albino rat testis assessed as radioactivity per gram of tissue at 20 mg/kg administered as single dose via gastric gavage measured after 168 hrs by autoradiographic analysis; assay type: ADME, organism-based; parameters: dose 20 mg/kg, dosed compound name [14C]Sunitinib; conditions: in vivo, po
[9] = Drug concentration in male Lister Hooded pigmented rat bladder assessed as radioactivity per gram of tissue at 20 mg/kg administered as single dose via gastric gavage measured after 168 hrs by autoradiographic analysis; assay type: ADME, organism-based, Urinary bladder; parameters: dose 20 mg/kg, dosed compound name [14C]Sunitinib; conditions: in vivo, po
[10] = Drug recovery in feces of male Sprague-Dawley rat at 15 mg/kg, po administered as single dose during 0 to 72 hrs by liquid scintillation counting; assay type: ADME, organism-based; parameters: dose 15 mg/kg, dosed compound name [14C]Sunitinib, route oral; conditions: in vivo
[11] = system: Pancreas; test: Drug concentration in male albino rat pancreas assessed as radioactivity per gram of tissue at 20 mg/kg administered as single dose via gastric gavage measured after 3 hrs by autoradiographic analysis; assay type: ADME, organism-based; parameters: dose 20 mg/kg, dosed compound name [14C]Sunitinib; conditions: in vivo, po
[12] = system: Adrenal; test: Drug concentration in female albino rat adrenal assessed as radioactivity per gram of tissue at 20 mg/kg administered as single dose via gastric gavage measured after 24 hrs by autoradiographic analysis; assay type: ADME, organism-based; parameters: dose 20 mg/kg, dosed compound name [14C]Sunitinib; conditions: in vivo, po
Outline: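 Sprague Dawley (albino) rats, ca 7-8 weeks old, received a single gastric-gavage dose of [14C]sunitinib L-malate at 20 mg/kg (15 mg freebase/kg, 100 µCi/kg). One animal per sex killed by CO2 at 3, 6, 24, 72 and 168 h, then frozen in CO2/hexane. 30 µm sagittal sections were cut and freeze-dried. Radioactivity per gram quantified by whole-body autoradiography using regression against standards. LOQ 0.04–0.06 µg freebase equiv/g.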

[13] = Drug concentration in female albino rat salivary gland assessed as radioactivity per gram of tissue at 20 mg/kg administered as single dose via gastric gavage measured after 6 hrs by autoradiographic analysis; assay type: ADME, organism-based; parameters: dose 20 mg/kg, dosed compound name [14C]Sunitinib; conditions: in vivo, po
[14] = system: Rattus norvegicus; test: AUC (0 to infinity) as total radioactivity in female Sprague-Dawley rat plasma at 5 mg/kg, iv administered as single dose by LC/MS/MS analysis; assay type: ADME, organism-based; parameters: dose 5 mg/kg, dosed compound name [14C]Sunitinib, route intravenous, time infinity; conditions: in vivo
Outline: (§1)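 Single dose of [14C]sunitinib L-malate as free base, 50 µCi/kg. IV dose was 5 mg/kg by tail vein in 5 females. Oral dose was 15 mg/kg by gavage in 3 females and 3 males. Total radioactivity was by scintillation counting. […] Cmax was read from raw data, t½ by log-linear regression, AUC by linear trapezoidal rule.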

[15] = Drug concentration in female albino rat salivary gland assessed as radioactivity per gram of tissue at 20 mg/kg administered as single dose via gastric gavage measured after 3 hrs by autoradiographic analysis; assay type: ADME, organism-based; parameters: dose 20 mg/kg, dosed compound name [14C]Sunitinib; conditions: in vivo, po
Outline: (§2)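 Sprague Dawley albino rats, ca 7-8 weeks old, dosed once by gastric gavage with [14C]sunitinib L-malate (15 mg freebase/kg, 100 µCi/kg). One male and one female killed by CO2 at 3, 6, 24, 72 and 168 h. Carcasses frozen in solid CO2/hexane, embedded and cut into 30 µm sagittal sections, then freeze-dried. Radioactivity quantified by whole-body autoradiography against standards by regression, background subtracted.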

[16] = system: Spinal cord; test: Drug concentration in male albino rat spinal cord assessed as radioactivity per gram of tissue at 20 mg/kg administered as single dose via gastric gavage measured after 6 hrs by autoradiographic analysis; assay type: ADME, organism-based; parameters: dose 20 mg/kg, dosed compound name [14C]Sunitinib; conditions: in vivo, po
[17] = Drug concentration in female albino rat preputial gland assessed as radioactivity per gram of tissue at 20 mg/kg administered as single dose via gastric gavage measured after 6 hrs by autoradiographic analysis; assay type: ADME, organism-based; parameters: dose 20 mg/kg, dosed compound name [14C]Sunitinib; conditions: in vivo, po; outline: as §2
[18] = system: Heart; test: Drug concentration in male albino rat heart assessed as radioactivity per gram of tissue at 20 mg/kg administered as single dose via gastric gavage measured after 3 hrs by autoradiographic analysis; assay type: ADME, organism-based; parameters: dose 20 mg/kg, dosed compound name [14C]Sunitinib; conditions: in vivo, po
[19] = Drug concentration in male Lister Hooded pigmented rat lachrymal gland assessed as radioactivity per gram of tissue at 20 mg/kg administered as single dose via gastric gavage measured after 168 hrs by autoradiographic analysis; assay type: ADME, organism-based; parameters: dose 20 mg/kg, dosed compound name [14C]Sunitinib; conditions: in vivo, po
[20] = system: Adrenal; test: Drug concentration in male albino rat adrenal assessed as radioactivity per gram of tissue at 20 mg/kg administered as single dose via gastric gavage measured after 6 hrs by autoradiographic analysis; assay type: ADME, organism-based; parameters: dose 20 mg/kg, dosed compound name [14C]Sunitinib; conditions: in vivo, po
[21] = system: Rattus norvegicus; test: AUC (0 to infinity) as total radioactivity in female Sprague-Dawley rat plasma at 15 mg/kg, po administered as single dose by LC/MS/MS analysis; assay type: ADME, organism-based; parameters: time infinity, dose 15 mg/kg, dosed compound name [14C]Sunitinib, route oral; conditions: in vivo; outline: as §1
[22] = Drug concentration in female Lister Hooded pigmented rat thyroid gland assessed as radioactivity per gram of tissue at 20 mg/kg administered as single dose via gastric gavage measured after 24 hrs by autoradiographic analysis; assay type: ADME, organism-based; parameters: dose 20 mg/kg, dosed compound name [14C]Sunitinib; conditions: in vivo, po
Outline: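 Lister Hooded (pigmented) rats, ca 7-8 weeks old, acclimated 7 days, given [14C]sunitinib L-malate by gastric gavage at 20 mg/kg (15 mg freebase/kg, 100 µCi/kg). One male and one female killed by CO2 at 24, 72, 168 and 336 h. Carcasses frozen in solid CO2/hexane and embedded in frozen cellulose. 30 µm sagittal cryosections were freeze-dried. Tissue radioactivity measured by quantitative whole-body autoradiography against calibration standards, with background subtracted.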

[23] = system: Liver; test: Drug concentration in female albino rat liver assessed as radioactivity per gram of tissue at 20 mg/kg administered as single dose via gastric gavage measured after 24 hrs by autoradiographic analysis; assay type: ADME, organism-based; parameters: dose 20 mg/kg, dosed compound name [14C]Sunitinib; conditions: in vivo, po; outline: as §2
[24] = system: Stomach; test: Drug concentration in male albino rat stomach assessed as radioactivity per gram of tissue at 20 mg/kg administered as single dose via gastric gavage measured after 6 hrs by autoradiographic analysis; assay type: ADME, organism-based; parameters: dose 20 mg/kg, dosed compound name [14C]Sunitinib; conditions: in vivo, po
[25] = system: Small intestine; test: Drug concentration in female albino rat small intestine assessed as radioactivity per gram of tissue at 20 mg/kg administered as single dose via gastric gavage measured after 72 hrs by autoradiographic analysis; assay type: ADME, organism-based; parameters: dose 20 mg/kg, dosed compound name [14C]Sunitinib; conditions: in vivo, po
[26] = system: Large intestine; test: Drug concentration in male albino rat large intestine assessed as radioactivity per gram of tissue at 20 mg/kg administered as single dose via gastric gavage measured after 72 hrs by autoradiographic analysis; assay type: ADME, organism-based; parameters: dose 20 mg/kg, dosed compound name [14C]Sunitinib; conditions: in vivo, po
[27] = system: Large intestine; test: Drug concentration in female albino rat large intestine assessed as radioactivity per gram of tissue at 20 mg/kg administered as single dose via gastric gavage measured after 72 hrs by autoradiographic analysis; assay type: ADME, organism-based; parameters: dose 20 mg/kg, dosed compound name [14C]Sunitinib; conditions: in vivo, po; outline: as §2
[28] = system: Rattus norvegicus; test: Apparent terminal half life as total radioactivity in male Sprague-Dawley rat plasma at 15 mg/kg, po administered as single dose by LC/MS/MS analysis; assay type: ADME, organism-based; parameters: dose 15 mg/kg, dosed compound name [14C]Sunitinib, route oral; conditions: in vivo; outline: as §1

Radiolabel recovery [1]: 85.1%
Radiolabel recovery [2]: 8.54 ugequiv
Radiolabel recovery [3]: 0.06 ugequiv
Radiolabel recovery [4]: 7.84 ugequiv
Radiolabel recovery [5]: 0.07 ugequiv
Radiolabel recovery [6]: 5.57 ugequiv
Radiolabel recovery [7]: 1.5 ugequiv
Radiolabel recovery [8]: 0.3 ugequiv
Radiolabel recovery [9]: 0.06 ugequiv
Radiolabel recovery [10]: 75.2%
Radiolabel recovery [11]: 11.1 ugequiv
Radiolabel recovery [12]: 7.65 ugequiv
Radiolabel recovery [13]: 23.1 ugequiv
AUC [14]: 17427 ng.Eq.hr/ml
Radiolabel recovery [15]: 27.64 ugequiv
Radiolabel recovery [16]: 0.29 ugequiv
Radiolabel recovery [17]: 14.48 ugequiv
Radiolabel recovery [18]: 5.58 ugequiv
Radiolabel recovery [19]: 0.06 ugequiv
Radiolabel recovery [20]: 13.57 ugequiv
AUC [21]: 69949 ng.Eq.hr/ml
Radiolabel recovery [22]: 0.64 ugequiv
Radiolabel recovery [23]: 2.8 ugequiv
Radiolabel recovery [24]: 9.3 ugequiv
Radiolabel recovery [25]: 0.08 ugequiv
Radiolabel recovery [26]: 0.08 ugequiv
Radiolabel recovery [27]: 0.09 ugequiv
t1/2 lambda z [28]: 9 h
Structure (SMILES): CCN(CC)CCNC(=O)c1c(C)[nH]c(/[14CH]=C2\C(=O)Nc3ccc(F)cc32)c1C.O=C(O)C[C@H](O)C(=O)O
